Active and inactive are the calls of the source. No cut-off for these calls is given here.
Columns and labels:
BJ [1] = assay: Cell cycle arrest in human BJ cells expressing TERT assessed as accumulation at S stage at 0.5 uM after 24 hrs by propidium iodide staining based flow cytometry (reference value: 21%); assay type: ADME
BJ [2] = assay: Cell cycle arrest in human BJ cells expressing TERT assessed as accumulation at G0/G1 stage at 0.5 uM after 72 hrs by propidium iodide staining based flow cytometry (reference value: 83%); assay type: ADME
Nucleic Acid [3] = assay: Binding affinity to human 21-TT G-quadruplex DNA structure at 1:1 DNA to calf thymus DNA ratio by competitive inhibition assay; assay type: nucleic-acid assay; design: concentration or dose not given beside the values
Procedure, shortened: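 ESI-MS competition: quadruplex DNA and ligand each 5 μM final, plus calf thymus DNA at duplex/quadruplex ratios 1 and 5 (by phosphate concentration), in ammonium acetate. Percentage bound quadruplex and normalized bound quadruplex (N%) measured by mass spectrometry. SD over at least three independent experiments.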

BJ [4] = assay: Cell cycle arrest in human BJ cells expressing TERT assessed as accumulation at G2/M stage at 0.5 uM after 48 hrs by propidium iodide staining based flow cytometry (reference value: 6%); assay type: ADME
BJ [5] = assay: Induction of DNA damage response in human BJ cells expressing SV40 early protein EHLT assessed as accumulation of PCNA in S-phase by Hoechst staining based Leica deconvolution microscopic analysis; assay type: functional, cell-based
Procedure, shortened: (§1)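 BJ-EHLT cells co-immunostained for γ-H2AX and PCNA, nuclei counterstained with Hoechst, imaged by deconvolution microscopy. Percentages of γ-H2AX+/PCNA− and γ-H2AX+/PCNA+ nuclei scored. Mean of three independent experiments.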

BJ [6] = assay: Cell cycle arrest in human BJ cells expressing TERT assessed as accumulation at G0/G1 stage at 0.5 uM after 48 hrs by propidium iodide staining based flow cytometry (reference value: 80%); assay type: ADME
BJ [7] = assay: Induction of DNA damage response in human BJ cells expressing human TERT assessed as phosphorylation of gamma H2AX at 1 uM after 24 hrs by immunofluorescence; assay type: functional, cell-based
Procedure, shortened: (§2)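 BJ-EHLT and BJ-hTERT fibroblasts exposed to a range of concentrations for 24 h. Fixed in 2% formaldehyde, permeabilized in 0.25% Triton X-100, immunostained for γ-H2AX and 53BP1. Percentage of positive cells scored. Three independent experiments, SD.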

Nucleic Acid [8] = assay: Binding affinity to human DK66 duplex DNA structure assessed as first step association constant by electrospray ionization mass spectrometry; assay type: nucleic-acid assay
Procedure, shortened: (§3)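 ESI-MS in 150 mM ammonium acetate; DNA 5 μM final (per duplex or quadruplex unit); ligand at drug/DNA ratios 0.5 to 4. Methanol (15%) added just before injection, after binding equilibrium. K1 and K2 for 1:1 and 2:1 complexes, and % bound DNA, taken from relative peak intensities assuming equal response factors. At least three repeats.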

Nucleic Acid [9] = assay: Stabilization of human duplex DNA T-loop assessed as change in melting temperature at 1 uM by FRET assay; assay type: nucleic-acid assay
Nucleic Acid [10] = assay: Binding affinity to human 21-TT G-quadruplex DNA structure assessed as first step association constant by electrospray ionization mass spectrometry; assay type: nucleic-acid assay; procedure, shortened: as §3
BJ [11] = assay: Delocalization of TRF2 protein from […] in human BJ cells expressing SV40 early protein EHLT by chromatin immunoprecipitation assay; assay type: functional, cell-based
Procedure, shortened: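 BJ-EHLT cells treated 24 or 72 h. Formaldehyde-crosslinked chromatin immunoprecipitated with anti-TRF1, anti-TRF2 or anti-POT1; β-actin antibody as negative control. Precipitates blotted and probed for telomeric repeats (ALU probe as nonspecific). Densitometry gives percentage of precipitated DNA relative to input (10% and 1%). Four independent experiments, SD.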

BJ [12] = assay: Cell cycle arrest in human BJ cells expressing TERT assessed as accumulation at G2/M stage at 0.5 uM after 24 hrs by propidium iodide staining based flow cytometry (reference value: 17%); assay type: ADME
BJ [13] = assay: Induction of DNA damage response in human BJ cells expressing SV40 early region EHLT assessed as phosphorylation of gamma H2AX at 0.25 uM after 24 hrs by immunofluorescence method; assay type: functional, cell-based; procedure, shortened: as §2
M14 = assay: Cytotoxicity against human M14 cells after 4 days by clonogenic assay relative to control; assay type: functional, cell-based; details: M14, 96 h
Procedure, shortened: (§4)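 Clonogenic survival: cells seeded at 2 × 10^5 per dish and exposed for 4 days to 0.5-2 μM. Surviving fraction taken as absolute survival of treated over control. Four experiments, each in triplicate; mean with SD.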

HT-29 = assay: Cytotoxicity against human HT-29 cells after 4 days by clonogenic assay relative to control; assay type: functional, cell-based; details: HT-29, 96 h; procedure, shortened: as §4
BJ [14] = assay: Cell cycle arrest in human BJ cells expressing TERT assessed as accumulation at G0/G1 stage at 0.5 uM after 96 hrs by propidium iodide staining based flow cytometry (reference value: 86%); assay type: ADME
BJ [15] = assay: Induction of DNA damage response in human BJ cells expressing SV40 early protein EHLT assessed as accumulation of gamma-H2AX foci in S-phase by Hoechst staining based Leica deconvolution microscopic analysis; assay type: functional; procedure, shortened: as §1
BJ [16] = assay: Induction of DNA damage n human BJ cells expressing SV40 early protein EHLT assessed as increase in gamma-H2Ax phosphorylation at 0.5 uM; assay type: functional; procedure, shortened: as §2
BJ [17] = assay: Cell cycle arrest in human BJ cells expressing TERT assessed as accumulation at S stage at 0.5 uM after 48 hrs by propidium iodide staining based flow cytometry (reference value: 12%); assay type: ADME

O=C1c2ccc3c4ccc5c6c(cc(N7CCCCC7)c(c7ccc(c2c37)C(=O)N1CCOCCN1CCCCC1)c64)C(=O)N(CCOCCN1CCCCC1)C5=O
Activity (BJ [1]): 21.1%
Activity (BJ [2]): 87.3%
Activity (Nucleic Acid [3]): 47%
Activity (BJ [4]): 7.6%
Activity (BJ [5]): Active
Activity (BJ [6]): 78.4%
Activity (BJ [7]): inactive
log Ks (Nucleic Acid [8]): 3.9
ΔTm (Nucleic Acid [9]): -0.2 °C
log Ks (Nucleic Acid [10]): 5.8
Activity (BJ [11]): inactive
Activity (BJ [12]): 16.1%
Activity (BJ [13]): Active
IC50 (M14): 800 nM
IC50 (HT-29): 1100 nM
Activity (BJ [14]): 96.3%
Activity (BJ [15]): 80%
Activity (BJ [16]): 50%
Activity (BJ [17]): 14%
